Laboratory results reported in ChEMBL document CHEMBL1145038 (J Med Chem, 2003).
Each block holds one molecule with its values, some of them ahead of it.

What was measured:
Histamine H3 receptor [1] = biological target: T1, Histamine H3 receptor (Rattus norvegicus, UniProt Q9QYN8); assay: Affinity against rat Histamine H3 receptor using [3H]N-alpha-methyl histamine
Procedure, shortened: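 Male Sprague–Dawley rat brain homogenate without cerebellum (800 μg) incubated 1 h at 25 °C in 50 mM Na₂HPO₄/KH₂PO₄, pH 7.5, with 0.25 nM [³H]Nα-methylhistamine. Filtered on GF/B, scintillation counted. Nonspecific binding with 10 μM thioperamide. IC50 by log probit; Ki = IC50/(1+L/Ka), Ka from Rosenthal analysis of saturation at 0.1–3.0 nM. Mean ± SE.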

Histamine H3 receptor [2] = biological target: T2, Histamine H3 receptor (Homo sapiens, UniProt Q9Y5N1); assay: Inhibition of human H3-receptor using [3H]N-alpha-methyl histamine
Procedure, shortened: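 Membrane fractions from stably transfected CHO cells expressing human H3 receptor; radioligand displacement binding.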

Histamine H3 receptor [3] = biological target: T2, Histamine H3 receptor; assay: Inhibition of human Histamine H3 receptor
Histamine H3 receptor [4] = biological target: T1, Histamine H3 receptor; assay: Inhibition of rat Histamine H3 receptor using [3H]N-alpha-methyl histamine
Procedure, shortened: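 Male Sprague–Dawley rat brain (minus cerebellum) homogenate, 800 μg, incubated 1 h at 25 °C in 50 mM Na2HPO4/KH2PO4 pH 7.5 with 0.25 nM radioligand. Bound ligand separated on GF/B filters and counted by scintillation; nonspecific binding taken with 10 μM thioperamide. […] Mean ± SE.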

Histamine H4 receptor = Histamine H4 receptor (Homo sapiens, UniProt Q9H3N8); assay: Inhibition of human Histamine H4 receptor

T2 sequence (Q9Y5N1 whole entry): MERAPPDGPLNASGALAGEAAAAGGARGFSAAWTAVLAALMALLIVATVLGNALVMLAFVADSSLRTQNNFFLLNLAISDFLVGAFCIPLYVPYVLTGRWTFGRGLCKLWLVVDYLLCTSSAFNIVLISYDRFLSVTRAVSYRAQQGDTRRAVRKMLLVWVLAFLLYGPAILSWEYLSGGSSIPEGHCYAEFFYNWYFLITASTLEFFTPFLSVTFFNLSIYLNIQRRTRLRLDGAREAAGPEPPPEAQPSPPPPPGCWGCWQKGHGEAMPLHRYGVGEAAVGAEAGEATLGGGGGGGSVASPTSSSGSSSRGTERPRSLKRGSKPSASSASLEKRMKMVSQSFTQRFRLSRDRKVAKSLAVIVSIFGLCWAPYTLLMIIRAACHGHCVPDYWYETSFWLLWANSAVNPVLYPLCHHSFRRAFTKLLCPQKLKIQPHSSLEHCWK
T1 sequence (Q9QYN8 whole entry): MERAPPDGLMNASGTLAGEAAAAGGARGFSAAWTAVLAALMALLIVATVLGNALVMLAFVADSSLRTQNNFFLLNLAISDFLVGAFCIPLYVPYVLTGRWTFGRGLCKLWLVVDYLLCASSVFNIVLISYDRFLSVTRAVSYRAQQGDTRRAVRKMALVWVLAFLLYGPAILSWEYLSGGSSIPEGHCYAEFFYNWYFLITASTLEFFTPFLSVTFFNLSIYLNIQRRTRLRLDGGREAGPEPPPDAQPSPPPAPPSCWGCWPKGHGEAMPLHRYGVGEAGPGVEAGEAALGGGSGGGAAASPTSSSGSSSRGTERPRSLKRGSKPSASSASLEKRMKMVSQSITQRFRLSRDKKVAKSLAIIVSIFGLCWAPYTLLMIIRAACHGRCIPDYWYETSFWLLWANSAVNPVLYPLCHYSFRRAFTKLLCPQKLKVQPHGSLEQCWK

SMILES: N[C@@H]1C[C@@H]1c1c[nH]cn1
Ki (Histamine H3 receptor [1]): 0.0912 µM
EC50 (Histamine H3 receptor [2]): 2.33 µM

SMILES: N[C@@H]1C[C@H]1c1cnc[nH]1 [VUF-5296]
Ki (Histamine H3 receptor [1]): 0.0422 µM
EC50 (Histamine H3 receptor [3]): 0.724 µM

SMILES: NC[C@H]1C[C@H]1c1cnc[nH]1
Ki (Histamine H3 receptor [1]): 0.0647 µM

SMILES: NCC[C@H]1C[C@H]1c1cnc[nH]1
Ki (Histamine H3 receptor [1]): 0.00478 µM
EC50 (Histamine H3 receptor [3]): 1.41 µM

SMILES: S=C(NC1CCCCC1)N1CCC(c2cnc[nH]2)CC1 [THIOPERAMIDE]
Ki (Histamine H3 receptor [4]): 0.00265 µM

SMILES: N[C@H]1C[C@@H]1c1c[nH]cn1 [VUF-5297]
Ki (Histamine H3 receptor [1]): 0.0043 µM
EC50 (Histamine H3 receptor [3]): 0.042 µM

EC50 (Histamine H4 receptor): 0.051 µM
EC50 (Histamine H3 receptor [3]): 0.0019 µM
SMILES: N=C(N)SCCc1cnc[nH]1 [IMETIT]

SMILES: NC[C@@H]1C[C@@H]1c1cnc[nH]1
Ki (Histamine H3 receptor [1]): 0.0025 µM
EC50 (Histamine H3 receptor [3]): 0.096 µM

SMILES: NC[C@H]1C[C@@H]1c1cnc[nH]1
Ki (Histamine H3 receptor [1]): 0.0101 µM

SMILES: NC[C@@H]1C[C@H]1c1c[nH]cn1
Ki (Histamine H3 receptor [1]): 0.0226 µM

SMILES: N[C@H]1C[C@H]1c1c[nH]cn1
Ki (Histamine H3 receptor [1]): 1.38 µM

SMILES: NCC[C@@H]1C[C@@H]1c1cnc[nH]1
Ki (Histamine H3 receptor [1]): 0.00131 µM
EC50 (Histamine H3 receptor [3]): 0.01 µM
